Structures are written as SMILES. pIC50, pKd: −log10 of the molar value. Calls of active or inactive are those of the source. The rule behind the calls is not given here.

The pIC50 is the IC50 on a negative log10 scale, so that one unit is a factor of ten. As usually defined, the pKd is −log10 of the Kd, conventionally taken in molar units.

Test [1] addresses T1, Eukaryotic initiation factor 4A-III (Homo sapiens, UniProt P38919). The experiment in a line: Inhibition of eIF4A3 (unknown origin) expressed in HEK293T cells assessed as NMD suppression at 10 uM after 6 hrs by luciferase reporter gene assay relative to control. It is filed as cell-based. The method in brief:
(§1)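 HEK293T cells were co-transfected (Lipofectamine LTX) with the pGL4.12 SV40-Luc2CP-BGG NMD reporter and a pRL-TK renilla control. After 24 h of transfection, cells were treated with compound for 6 h. Firefly/renilla luciferase ratio was measured by dual-luciferase assay and normalized to DMSO-treated cells, n = 2.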

In test [2] the target is T1, Eukaryotic initiation factor 4A-III. The experiment in a line: Inhibition of eIF4A3 (unknown origin) expressed in HEK293T cells assessed as NMD suppression at 3 uM after 6 hrs by luciferase reporter gene assay relative to control. It is filed as cell-based. The method in brief: as §1
(In general: Reporter assays use an easily measured gene product as a stand-in for the process of interest.)

Test [3] has the same target. The experiment in a line: Inhibition of MLN51-induced full-length human recombinant His6-tagged eIF4A3 RNA dependent ATPase activity expressed in Escherichia coli BL21(DE3) using single stranded poly(U) RNA as substrate after 30 mins by ADP-Glo luminescence assay. In short, it runs like this: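 ADP-Glo luminescence read-out with 150 nM eIF4A3 plus an equimolar amount of MLN51. Substrates were 35 μM ATP and 1.5 μg/mL poly(U), both at Km. Buffer: 20 mM Tris-HCl pH 7.5, 2.5 mM MgCl2, 100 mM KCl, 1 mM DTT, 0.01% Tween20. Enzyme was added last to start the reaction, then incubated 30 min at room temperature. No-enzyme wells were taken as 100% inhibition and the complete reaction as 0%.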
Background: ADP-Glo first removes unused ATP, then detects ADP through luciferase.

Test [4] has the same target. Briefly: Binding affinity to full-length human recombinant His6-tagged eIF4A3 expressed in Escherichia coli BL21(DE3) by surface plasmon resonance assay. In short, it runs like this:
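eIF4A3 immobilized on CM7 chip by amine coupling (5000–10 000 RU) in HBS-P+ with 1 mM DTT. Binding run at 25 °C in 20 mM Tris-HCl pH 8.0, 150 mM NaCl, 0.2 mM TCEP, 0.02% P20, 1−2% DMSO. Compound injected at 6−12 concentrations for 60−120 s at 50 μL/min, dissociation followed 120−1200 s. Sensorgrams double-referenced, globally fitted to 1:1 model.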
On the technique in general: Surface plasmon resonance follows binding to a sensor surface in real time, without labels.

For test [5] the target is unchanged. Briefly: Binding affinity to full-length human recombinant His6-tagged eIF4A3 expressed in Escherichia coli BL21(DE3) assessed as dissociation half life by surface plasmon resonance assay. The method in brief:
(§2)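 eIF4A3 amine-coupled to a CM7 sensor chip (5000–10 000 RU) in HBS-P+ with 1 mM DTT. Binding was run at 25 °C in 20 mM Tris-HCl pH 8.0, 150 mM NaCl, 0.2 mM TCEP, 0.02% P20 and 1–2% DMSO. Compound series of 6–12 concentrations were injected for 60–120 s at 50 μL/min, with dissociation followed for 120–1200 s. Sensorgrams were double-referenced and globally fitted to a 1:1 model.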

For test [6], the target named is Eukaryotic initiation factor 4A-I (Homo sapiens, UniProt P60842). Briefly: Inhibition of eIF4G-induced full-length human recombinant His6-tagged eIF4A1 RNA dependent ATPase activity expressed in Escherichia coli BL21(DE3) using single stranded poly(U) RNA as substrate after 40 mins by ADP-Glo luminescence assay. In short, it runs like this:
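100 nM eIF4A1 with equimolar eIF4B and eIF4G, 35 μM ATP and 1.5 μg/mL poly(U), both at Km. Buffer: Tris-HCl pH 7.5, MgCl2, KCl, DTT, Tween20. The reaction was started with enzyme and run 40 min at room temperature, with ADP read by ADP-Glo luminescence. No-enzyme wells were set as 100% inhibition.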

Test [7] has as its target T1, Eukaryotic initiation factor 4A-III. Briefly: Binding affinity to full-length human recombinant His6-tagged eIF4A3 expressed in Escherichia coli BL21(DE3) assessed as association rate constant by surface plasmon resonance assay. In short, it runs like this:
as §2

For test [8] the target is unchanged. The experiment in a line: Binding affinity to full-length human recombinant His6-tagged eIF4A3 expressed in Escherichia coli BL21(DE3) assessed as dissociation rate constant by surface plasmon resonance assay. In short, it runs like this:
as §2

Test [9] concerns the target T2, ATP-dependent RNA helicase DHX29 (Homo sapiens, UniProt Q7Z478).
T2 sequence (Q7Z478 whole entry): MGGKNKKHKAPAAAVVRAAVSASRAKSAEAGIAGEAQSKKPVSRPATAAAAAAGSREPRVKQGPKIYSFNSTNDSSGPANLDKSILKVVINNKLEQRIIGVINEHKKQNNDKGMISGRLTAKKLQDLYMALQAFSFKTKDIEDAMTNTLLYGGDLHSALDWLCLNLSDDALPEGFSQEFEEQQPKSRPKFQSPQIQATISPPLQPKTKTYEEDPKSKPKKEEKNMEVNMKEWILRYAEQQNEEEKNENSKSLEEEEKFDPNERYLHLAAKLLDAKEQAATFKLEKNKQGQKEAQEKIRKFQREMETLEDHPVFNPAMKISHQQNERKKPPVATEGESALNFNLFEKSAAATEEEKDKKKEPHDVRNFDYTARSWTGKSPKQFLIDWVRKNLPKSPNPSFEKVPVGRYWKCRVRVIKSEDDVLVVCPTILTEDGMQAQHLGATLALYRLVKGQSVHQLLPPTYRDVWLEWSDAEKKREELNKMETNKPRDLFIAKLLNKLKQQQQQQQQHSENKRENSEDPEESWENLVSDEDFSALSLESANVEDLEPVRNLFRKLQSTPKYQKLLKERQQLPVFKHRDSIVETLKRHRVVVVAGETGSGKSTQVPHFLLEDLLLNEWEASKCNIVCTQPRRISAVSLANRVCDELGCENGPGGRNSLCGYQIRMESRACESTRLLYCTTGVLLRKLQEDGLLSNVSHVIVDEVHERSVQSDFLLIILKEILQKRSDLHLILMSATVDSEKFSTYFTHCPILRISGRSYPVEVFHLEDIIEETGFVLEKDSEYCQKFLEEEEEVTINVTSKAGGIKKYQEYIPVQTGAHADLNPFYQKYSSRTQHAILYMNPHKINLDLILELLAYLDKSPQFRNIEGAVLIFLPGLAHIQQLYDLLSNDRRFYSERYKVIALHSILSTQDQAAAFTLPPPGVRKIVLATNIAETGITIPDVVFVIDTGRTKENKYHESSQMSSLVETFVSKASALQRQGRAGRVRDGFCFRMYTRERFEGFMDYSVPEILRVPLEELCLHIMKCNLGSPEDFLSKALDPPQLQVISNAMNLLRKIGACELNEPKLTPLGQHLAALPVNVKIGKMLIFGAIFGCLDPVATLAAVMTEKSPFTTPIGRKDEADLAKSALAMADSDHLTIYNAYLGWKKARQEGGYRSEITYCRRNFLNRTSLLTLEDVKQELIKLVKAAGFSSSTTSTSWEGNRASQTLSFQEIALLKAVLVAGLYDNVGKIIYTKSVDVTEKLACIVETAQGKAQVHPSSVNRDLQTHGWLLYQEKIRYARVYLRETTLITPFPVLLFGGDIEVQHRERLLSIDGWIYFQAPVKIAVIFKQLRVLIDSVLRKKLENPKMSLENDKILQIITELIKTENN
Briefly: Inhibition of human recombinant full-length FLAG-His-tagged DHX29 RNA dependent ATPase activity expressed in baculovirus infected Sf9 insect cells using single stranded poly(U) RNA as substrate after 30 mins by ADP-Glo luminescence assay. The method in brief: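 DHX29 was Ni-NTA and Superdex 200 purified and used at 6.4 nM. Substrates were 30 μM ATP and 1.8 μg/mL poly(U), both at Km. Run in pH 7.5 Tris/MgCl2/KCl/DTT/Tween20 buffer, started with enzyme, 30 min at room temperature. ADP detected by ADP-Glo luminescence, with no-enzyme wells as 100% inhibition.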

Test [10] deals with U5 small nuclear ribonucleoprotein 200 kDa helicase (Homo sapiens, UniProt O75643). Briefly: Inhibition of human recombinant full-length His-tagged BRR2 RNA dependent ATPase activity expressed in baculovirus infected Sf9 insect cells using single stranded poly(U) RNA as substrate after 30 mins by ADP-Glo luminescence assay. In short, it runs like this:
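BRR2 was Ni-NTA and gel-filtration purified and used at 6.25 nM. Substrates were 20 μM ATP and 2.5 μg/mL poly(U), both at Km. Buffer: 20 mM Tris-HCl pH 7.5, 2.5 mM MgCl2, 100 mM KCl, 1 mM DTT, 0.01% Tween20. Started with enzyme and incubated 30 min at room temperature, with ADP-Glo luminescence read-out.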

Test [11] has as its target Eukaryotic initiation factor 4A-II (Homo sapiens, UniProt Q14240). The experiment in a line: Inhibition of eIF4G-induced human recombinant His6-tagged eIF4A2 RNA dependent ATPase activity using single stranded poly(U) RNA as substrate after 40 mins by ADP-Glo luminescence assay. In short, it runs like this: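 eIF4A2 was a purchased His-tagged human protein, used at 100 nM with equimolar eIF4B and eIF4G. Substrates were 20 μM ATP and 3.0 μg/mL poly(U), both at Km. The reaction was started with enzyme in Tris-HCl pH 7.5/MgCl2/KCl/DTT/Tween20 buffer and run 40 min at room temperature. ADP-Glo read-out, with the no-enzyme control set as 100% inhibition.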

T1 sequence (P38919 whole entry): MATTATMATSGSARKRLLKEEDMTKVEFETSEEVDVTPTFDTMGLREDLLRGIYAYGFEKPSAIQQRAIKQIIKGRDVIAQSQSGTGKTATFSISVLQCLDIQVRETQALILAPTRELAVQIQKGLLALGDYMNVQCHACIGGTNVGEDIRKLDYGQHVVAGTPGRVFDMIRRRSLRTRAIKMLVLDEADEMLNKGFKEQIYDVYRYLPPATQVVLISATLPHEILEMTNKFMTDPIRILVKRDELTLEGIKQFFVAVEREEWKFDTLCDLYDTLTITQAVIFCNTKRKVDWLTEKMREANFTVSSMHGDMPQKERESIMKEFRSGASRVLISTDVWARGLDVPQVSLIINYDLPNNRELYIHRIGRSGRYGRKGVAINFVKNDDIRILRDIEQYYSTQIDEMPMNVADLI
Chain of Eukaryotic initiation factor 4A-I (P60842 whole entry): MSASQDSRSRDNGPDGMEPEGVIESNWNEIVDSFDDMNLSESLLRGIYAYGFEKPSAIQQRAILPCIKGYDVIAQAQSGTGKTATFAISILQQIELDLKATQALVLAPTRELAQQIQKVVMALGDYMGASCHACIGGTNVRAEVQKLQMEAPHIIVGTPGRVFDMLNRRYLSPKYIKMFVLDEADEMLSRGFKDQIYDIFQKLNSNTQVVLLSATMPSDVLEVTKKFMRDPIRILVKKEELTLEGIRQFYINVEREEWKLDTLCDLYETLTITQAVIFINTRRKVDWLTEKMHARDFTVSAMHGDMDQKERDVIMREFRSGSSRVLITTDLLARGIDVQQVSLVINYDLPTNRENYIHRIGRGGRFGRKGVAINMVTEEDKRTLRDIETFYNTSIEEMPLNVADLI
Chain of Eukaryotic initiation factor 4A-II (Q14240 whole entry): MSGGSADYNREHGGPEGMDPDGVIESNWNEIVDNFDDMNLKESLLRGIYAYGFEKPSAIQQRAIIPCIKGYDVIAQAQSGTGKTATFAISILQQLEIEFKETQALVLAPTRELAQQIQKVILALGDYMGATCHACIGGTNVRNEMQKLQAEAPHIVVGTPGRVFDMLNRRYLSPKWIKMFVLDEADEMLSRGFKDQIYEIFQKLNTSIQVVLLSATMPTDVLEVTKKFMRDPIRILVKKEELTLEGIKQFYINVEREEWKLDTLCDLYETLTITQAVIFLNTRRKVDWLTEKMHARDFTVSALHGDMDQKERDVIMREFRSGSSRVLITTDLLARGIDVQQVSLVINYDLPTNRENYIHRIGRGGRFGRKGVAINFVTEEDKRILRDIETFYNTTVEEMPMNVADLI
Chain of U5 small nuclear ribonucleoprotein 200 kDa helicase (O75643 whole entry): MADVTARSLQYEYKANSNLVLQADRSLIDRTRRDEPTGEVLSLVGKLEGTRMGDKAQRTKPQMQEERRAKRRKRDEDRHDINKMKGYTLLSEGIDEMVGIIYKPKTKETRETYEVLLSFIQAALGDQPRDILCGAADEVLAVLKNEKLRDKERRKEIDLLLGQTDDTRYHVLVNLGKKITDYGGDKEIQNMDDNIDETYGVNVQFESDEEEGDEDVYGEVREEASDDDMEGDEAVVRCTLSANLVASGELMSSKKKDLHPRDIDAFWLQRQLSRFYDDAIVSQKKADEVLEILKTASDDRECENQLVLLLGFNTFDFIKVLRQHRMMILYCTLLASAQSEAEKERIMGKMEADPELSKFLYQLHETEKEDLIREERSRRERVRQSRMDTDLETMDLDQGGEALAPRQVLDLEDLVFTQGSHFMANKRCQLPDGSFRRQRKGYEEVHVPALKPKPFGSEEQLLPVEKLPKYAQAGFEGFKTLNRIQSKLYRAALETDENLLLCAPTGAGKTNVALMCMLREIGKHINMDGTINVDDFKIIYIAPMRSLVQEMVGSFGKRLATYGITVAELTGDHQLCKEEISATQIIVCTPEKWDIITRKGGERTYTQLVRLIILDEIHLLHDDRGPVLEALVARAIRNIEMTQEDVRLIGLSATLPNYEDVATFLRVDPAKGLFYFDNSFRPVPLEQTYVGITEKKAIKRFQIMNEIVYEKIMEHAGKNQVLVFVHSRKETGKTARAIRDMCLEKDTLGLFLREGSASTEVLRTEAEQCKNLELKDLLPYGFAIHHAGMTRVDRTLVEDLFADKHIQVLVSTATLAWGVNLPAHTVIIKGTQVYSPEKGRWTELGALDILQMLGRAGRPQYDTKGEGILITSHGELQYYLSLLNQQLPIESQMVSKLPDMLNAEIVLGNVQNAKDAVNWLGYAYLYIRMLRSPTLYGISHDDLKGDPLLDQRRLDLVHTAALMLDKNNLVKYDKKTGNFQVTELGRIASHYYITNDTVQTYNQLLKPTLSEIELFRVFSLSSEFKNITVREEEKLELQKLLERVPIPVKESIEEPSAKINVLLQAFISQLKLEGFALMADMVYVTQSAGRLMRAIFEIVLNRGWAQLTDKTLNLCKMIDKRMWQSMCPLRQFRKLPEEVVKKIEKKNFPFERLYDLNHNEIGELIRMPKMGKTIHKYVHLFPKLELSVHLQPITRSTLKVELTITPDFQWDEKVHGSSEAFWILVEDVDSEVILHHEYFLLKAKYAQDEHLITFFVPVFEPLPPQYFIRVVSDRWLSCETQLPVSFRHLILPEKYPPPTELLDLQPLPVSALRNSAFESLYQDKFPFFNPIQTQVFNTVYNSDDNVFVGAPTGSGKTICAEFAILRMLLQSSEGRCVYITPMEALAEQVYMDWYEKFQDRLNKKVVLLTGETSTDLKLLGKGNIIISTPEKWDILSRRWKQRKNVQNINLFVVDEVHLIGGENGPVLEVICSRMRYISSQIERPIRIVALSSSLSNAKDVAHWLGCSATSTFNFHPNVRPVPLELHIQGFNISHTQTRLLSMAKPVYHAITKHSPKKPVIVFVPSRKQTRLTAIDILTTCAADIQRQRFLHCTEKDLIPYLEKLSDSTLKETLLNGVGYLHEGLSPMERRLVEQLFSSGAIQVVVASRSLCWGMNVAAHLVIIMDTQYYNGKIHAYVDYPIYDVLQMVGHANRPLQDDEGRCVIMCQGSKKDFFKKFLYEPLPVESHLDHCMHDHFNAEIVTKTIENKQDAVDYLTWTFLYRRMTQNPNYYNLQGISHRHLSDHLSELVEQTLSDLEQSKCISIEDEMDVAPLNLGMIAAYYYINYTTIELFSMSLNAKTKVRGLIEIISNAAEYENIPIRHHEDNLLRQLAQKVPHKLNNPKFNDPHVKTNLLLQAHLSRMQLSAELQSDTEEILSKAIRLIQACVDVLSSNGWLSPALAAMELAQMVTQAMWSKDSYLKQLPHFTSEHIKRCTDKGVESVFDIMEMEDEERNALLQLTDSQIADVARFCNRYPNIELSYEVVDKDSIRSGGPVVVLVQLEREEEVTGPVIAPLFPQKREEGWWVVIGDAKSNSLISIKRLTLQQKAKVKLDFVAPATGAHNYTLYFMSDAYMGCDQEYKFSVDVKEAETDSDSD

Turning to `Cc1c(C(=O)N2CCN(C(=O)c3ccc(Br)cc3)[C@H](c3ccc(Cl)cc3)C2)cnn1-c1cccc(C#N)c1`, the fold change (FC) stood at 1.34 in test [1] and 1.1 in [2]. Also, in test [3], the negative logarithm of the IC50 (pIC50) is under 4.00.

As to `N#Cc1ccnc(-c2ncc(C(=O)N3CCN(C(=O)c4ccc(Br)cc4)C(c4ccc(Cl)cc4)C3)o2)c1` (stereo not given), the fold change (FC) in test [1] came to 1.8. Besides, the “NMD suppression activity (qualitative)” value in test [2] is “Active”. The pIC50 in test [3] is 6.41.

Take `C[C@H]1C[C@@]2(O[C@H]3C[C@H]4[C@@H]5CC[C@H]6C[C@H](O)CC[C@]6(C)[C@H]5[C@@H](O)C[C@]4(C)[C@H]3[C@@]2(C)O)OC1(C)C`: the Activity result in test [4] is “Dose-dependent effect”.

`N#Cc1cccc(-c2ncc(C(=O)N3CCN(C(=O)c4ccc(Br)cc4)C(c4ccc(Cl)cc4)C3)o2)c1` (stereo not given): the fold change (FC) in test [1] is 1.8. Further, the “NMD suppression activity (qualitative)” value in test [2] was “Active”. The pIC50 in test [3] was 6.44.

Turning to `O=C(c1cnn2cc(Br)ccc12)N1CCN(C(=O)c2ccc(Br)cc2)C(c2ccc(Cl)cc2)C1` (stereo not given), in test [1], the fold change (FC) came to 1.9. In addition, the “NMD suppression activity (qualitative)” value in test [2] was “Active”. Moreover, in test [3], the pIC50 was 6.38.

Consider `Cc1c(C(=O)N2CCN(C(=O)c3ccc(Br)cc3)[C@@H](c3ccc(Cl)cc3)C2)cnn1-c1cccc(C#N)c1`, for which the fold change (FC) in [1] was 3.69; in test [2], 2.72. Further, the T1/2 in test [5] is 16.8 min. Moreover, the negative-log IC50 (pIC50) in [6] was under 4.00; in [3], 6.59; in [9], under 4.00; in test [10] it was under 4.00; in test [11], under 4.00. In addition, the values for the K in test [7] and in test [8] were 1.6 ×10⁴ /M/s and 6.9 ×10⁻⁴ /s, respectively. The pKd in [4] was 7.37.

For `COc1ccc2c(C(=O)N3CCN(C(=O)c4ccc(Br)cc4)C(c4ccc(Cl)cc4)C3)cnn2c1` (stereo not given), the fold change (FC) in test [1] was found to be 1.7. Further, the “NMD suppression activity (qualitative)” value in test [2] was “Active”. Moreover, the pIC50 in test [3] is 6.04.

For the compound `O=C(c1cnn2cc(Br)ccc12)N1CCN(C(=O)c2ccc(Br)cc2)[C@H](c2ccc(Cl)cc2)C1`, the T1/2 in [5] is 0.477 min. In addition, the K was 1.5 ×10³ /M/s in test [7] and 2.4 ×10⁻² /s in [8]. The negative logarithm of the Kd (pKd) in test [4] was 4.80. Besides, the negative-log IC50 (pIC50) in [3] was 4.22.

Turning to `Cc1c(C(=O)N2CCN(C(=O)c3ccc(Br)cc3)C(c3ccc(Cl)cc3)C2)cnn1-c1cccc(C#N)c1` (stereo not given), in [1], the fold change (FC) was 2.3. Also, the “NMD suppression activity (qualitative)” value in [2] was “Active”. In [3], the negative logarithm of the IC50 (pIC50) was 6.24.

`O=C(c1cnn2cc(Br)ccc12)N1CCN(C(=O)c2ccc(Br)cc2)[C@@H](c2ccc(Cl)cc2)C1`: the T1/2 in test [5] is 7.3 min. In addition, the K in test [7] amounted to 2.8 ×10⁴ /M/s; in test [8] it was 1.6 ×10⁻³ /s. Besides, the pKd in test [4] is 7.24. Besides, the pIC50 in [3] is 6.70.

The record behind these values is ChEMBL document CHEMBL4049423, “Discovery of Novel 1,4-Diacylpiperazines as Selective and Cell-Active eIF4A3 Inhibitors” (J Med Chem, 2017).
